Key:
MOLT-4 = assay: NCI-60 antiproliferative screening; format: cell-based; conditions: Homo sapiens, MOLT-4, read-out: percent inhibition
OVCAR-8 = assay: NCI-60 antiproliferative screening; format: cell-based; conditions: Homo sapiens, OVCAR-8, read-out: percent inhibition
HDAC6 = HDAC6 (Homo sapiens, UniProt Q9UBN7); assay: In vitro HDAC enzyme assay; format: biochemical
HCC-2998 = assay: NCI-60 antiproliferative screening; format: cell-based; conditions: Homo sapiens, HCC 2998, read-out: percent inhibition
HOP-92 = assay: NCI-60 antiproliferative screening; format: cell-based; conditions: Homo sapiens, HOP-92, read-out: percent inhibition
BT-549 = assay: NCI-60 antiproliferative screening; format: cell-based; conditions: Homo sapiens, BT-549, read-out: percent inhibition
RPMI-8226 = assay: NCI-60 antiproliferative screening; format: cell-based; conditions: Homo sapiens, RPMI-8226, read-out: percent inhibition
HDAC3 = HDAC3 (Homo sapiens, UniProt O15379); assay: In vitro HDAC enzyme assay; format: biochemical
Sequence of HDAC3 (O15379 whole entry): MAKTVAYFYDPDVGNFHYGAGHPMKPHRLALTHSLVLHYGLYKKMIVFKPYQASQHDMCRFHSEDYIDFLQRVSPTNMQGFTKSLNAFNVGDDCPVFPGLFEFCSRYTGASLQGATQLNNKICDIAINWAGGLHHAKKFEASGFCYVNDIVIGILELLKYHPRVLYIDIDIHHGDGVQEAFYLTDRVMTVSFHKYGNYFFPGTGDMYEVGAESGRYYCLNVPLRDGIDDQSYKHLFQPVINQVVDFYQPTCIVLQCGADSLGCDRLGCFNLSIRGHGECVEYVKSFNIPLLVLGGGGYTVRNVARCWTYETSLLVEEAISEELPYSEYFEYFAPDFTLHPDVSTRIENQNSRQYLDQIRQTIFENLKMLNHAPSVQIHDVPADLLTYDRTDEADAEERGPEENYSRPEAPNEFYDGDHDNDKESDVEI
Sequence of HDAC3 (Q9Y618 395-489 partner limits assumed): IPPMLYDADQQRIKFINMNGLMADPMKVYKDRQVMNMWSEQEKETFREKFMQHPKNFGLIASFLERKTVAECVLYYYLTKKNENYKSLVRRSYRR

[1] = tested on: normal bone marrow cells HS-5; assay: Cell viability assay; format: cell-based; conditions: 72 h, read-out: Antiproliferative IC50 HS-5
Method in brief: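 Cells grown in IMDM with 20% FBS, 100 U per mL penicillin and 100 μg per mL streptomycin, then plated in 96-well format. Test compound exposure was 72 h. Alamar blue solution (1 mM, as added) was then applied for a further 5–6 h, and […] was read at 530/590 nm. Data were normalized to vehicle, as means of three independent measurements (standard errors <20%), and IC50 was calculated.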

MDA-MB-231/ATCC = assay: NCI-60 antiproliferative screening; format: cell-based; conditions: Homo sapiens, MDA-MB-231, read-out: percent inhibition
LOX IMVI = assay: NCI-60 antiproliferative screening; format: cell-based; conditions: Homo sapiens, read-out: percent inhibition
HDAC1 = HDAC1 (Homo sapiens, UniProt Q13547); assay: In vitro HDAC enzyme assay; format: biochemical
Sequence of HDAC1 (Q13547 whole entry): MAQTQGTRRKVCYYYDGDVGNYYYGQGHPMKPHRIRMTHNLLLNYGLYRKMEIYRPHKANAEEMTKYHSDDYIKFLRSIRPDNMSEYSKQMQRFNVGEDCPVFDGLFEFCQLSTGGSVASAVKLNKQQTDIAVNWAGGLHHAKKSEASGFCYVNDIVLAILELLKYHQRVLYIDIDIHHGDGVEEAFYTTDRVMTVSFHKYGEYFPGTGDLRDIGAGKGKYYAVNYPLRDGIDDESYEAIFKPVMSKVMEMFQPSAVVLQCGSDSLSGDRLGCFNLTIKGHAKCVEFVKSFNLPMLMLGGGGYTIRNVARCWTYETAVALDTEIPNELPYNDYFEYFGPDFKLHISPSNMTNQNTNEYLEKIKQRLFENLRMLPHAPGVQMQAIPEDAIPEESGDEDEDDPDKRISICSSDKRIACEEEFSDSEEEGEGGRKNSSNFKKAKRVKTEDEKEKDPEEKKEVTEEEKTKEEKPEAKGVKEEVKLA

IGROV1 = assay: NCI-60 antiproliferative screening; format: cell-based; conditions: Homo sapiens, IGROV-1, read-out: percent inhibition
ACHN = assay: NCI-60 antiproliferative screening; format: cell-based; conditions: Homo sapiens, read-out: percent inhibition
[2] = tested on: melanoma cell line SK-MEL-2; assay: Cell viability assay; format: cell-based; conditions: Homo sapiens, SK-MEL-2, 72 h, read-out: Antiproliferative IC50 SK-MEL-2
K-562 = assay: NCI-60 antiproliferative screening; format: cell-based; conditions: Homo sapiens, K562, read-out: percent inhibition
UO-31 = assay: NCI-60 antiproliferative screening; format: cell-based; conditions: Homo sapiens, UO-31, read-out: percent inhibition
HS 578T = assay: NCI-60 antiproliferative screening; format: cell-based; conditions: Homo sapiens, read-out: percent inhibition
CCRF-CEM = assay: NCI-60 antiproliferative screening; format: cell-based; conditions: Homo sapiens, read-out: percent inhibition
SK-MEL-28 = assay: NCI-60 antiproliferative screening; format: cell-based; conditions: Homo sapiens, SK-MEL-28, read-out: percent inhibition
[3] = tested on: fifty-nine cancer cell lines; assay: NCI-60 antiproliferative screening, panel summary; format: cell-based; conditions: read-out: percent inhibition of 55 cell lines
A549/ATCC = assay: NCI-60 antiproliferative screening; format: cell-based; conditions: Homo sapiens, A549, read-out: percent inhibition
HDAC5 = HDAC5 (Homo sapiens, UniProt Q9UQL6); assay: In vitro HDAC enzyme assay; format: biochemical
Sequence of HDAC5 (Q9UQL6 whole entry): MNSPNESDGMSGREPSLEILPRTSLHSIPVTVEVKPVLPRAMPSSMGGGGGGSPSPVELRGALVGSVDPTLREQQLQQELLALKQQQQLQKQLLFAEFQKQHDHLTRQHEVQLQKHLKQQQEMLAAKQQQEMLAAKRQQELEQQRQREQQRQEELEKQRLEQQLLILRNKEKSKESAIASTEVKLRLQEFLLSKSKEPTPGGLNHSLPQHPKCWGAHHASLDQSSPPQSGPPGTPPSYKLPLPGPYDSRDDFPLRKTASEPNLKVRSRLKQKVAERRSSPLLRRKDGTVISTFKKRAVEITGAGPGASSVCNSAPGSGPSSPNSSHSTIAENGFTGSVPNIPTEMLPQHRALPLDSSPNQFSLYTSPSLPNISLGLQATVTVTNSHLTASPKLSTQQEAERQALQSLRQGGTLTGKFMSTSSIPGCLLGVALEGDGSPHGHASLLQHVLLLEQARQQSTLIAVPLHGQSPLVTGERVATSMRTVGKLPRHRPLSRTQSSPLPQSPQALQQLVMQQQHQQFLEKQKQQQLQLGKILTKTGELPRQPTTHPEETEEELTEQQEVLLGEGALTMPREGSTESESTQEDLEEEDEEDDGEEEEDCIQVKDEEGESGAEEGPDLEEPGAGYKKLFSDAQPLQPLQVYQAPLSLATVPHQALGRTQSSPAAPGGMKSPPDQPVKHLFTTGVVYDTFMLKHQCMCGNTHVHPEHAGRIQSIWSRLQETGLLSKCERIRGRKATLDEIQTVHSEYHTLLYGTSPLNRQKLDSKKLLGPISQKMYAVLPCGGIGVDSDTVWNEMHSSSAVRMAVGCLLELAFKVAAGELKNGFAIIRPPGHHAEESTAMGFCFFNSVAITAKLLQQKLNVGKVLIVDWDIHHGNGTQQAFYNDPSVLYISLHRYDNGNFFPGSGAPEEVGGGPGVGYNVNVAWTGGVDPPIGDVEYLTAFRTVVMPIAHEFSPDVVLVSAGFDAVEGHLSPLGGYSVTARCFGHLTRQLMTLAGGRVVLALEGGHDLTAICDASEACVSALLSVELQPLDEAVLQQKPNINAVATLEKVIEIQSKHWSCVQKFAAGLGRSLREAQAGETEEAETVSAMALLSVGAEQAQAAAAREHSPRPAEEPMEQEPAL

NCI-H460 = assay: NCI-60 antiproliferative screening; format: cell-based; conditions: Homo sapiens, NCI-H460, read-out: percent inhibition
SF-539 = assay: NCI-60 antiproliferative screening; format: cell-based; conditions: Homo sapiens, SF-539, read-out: percent inhibition
NCI/ADR-RES = assay: NCI-60 antiproliferative screening; format: cell-based; conditions: Homo sapiens, read-out: percent inhibition
SNB-75 = assay: NCI-60 antiproliferative screening; format: cell-based; conditions: Homo sapiens, SNB-75, read-out: percent inhibition
786-0 = assay: NCI-60 antiproliferative screening; format: cell-based; conditions: Homo sapiens, 786-0, read-out: percent inhibition
HDAC4 = HDAC4 (Homo sapiens, UniProt P56524); assay: In vitro HDAC enzyme assay; format: biochemical
Sequence of HDAC4 (P56524 whole entry): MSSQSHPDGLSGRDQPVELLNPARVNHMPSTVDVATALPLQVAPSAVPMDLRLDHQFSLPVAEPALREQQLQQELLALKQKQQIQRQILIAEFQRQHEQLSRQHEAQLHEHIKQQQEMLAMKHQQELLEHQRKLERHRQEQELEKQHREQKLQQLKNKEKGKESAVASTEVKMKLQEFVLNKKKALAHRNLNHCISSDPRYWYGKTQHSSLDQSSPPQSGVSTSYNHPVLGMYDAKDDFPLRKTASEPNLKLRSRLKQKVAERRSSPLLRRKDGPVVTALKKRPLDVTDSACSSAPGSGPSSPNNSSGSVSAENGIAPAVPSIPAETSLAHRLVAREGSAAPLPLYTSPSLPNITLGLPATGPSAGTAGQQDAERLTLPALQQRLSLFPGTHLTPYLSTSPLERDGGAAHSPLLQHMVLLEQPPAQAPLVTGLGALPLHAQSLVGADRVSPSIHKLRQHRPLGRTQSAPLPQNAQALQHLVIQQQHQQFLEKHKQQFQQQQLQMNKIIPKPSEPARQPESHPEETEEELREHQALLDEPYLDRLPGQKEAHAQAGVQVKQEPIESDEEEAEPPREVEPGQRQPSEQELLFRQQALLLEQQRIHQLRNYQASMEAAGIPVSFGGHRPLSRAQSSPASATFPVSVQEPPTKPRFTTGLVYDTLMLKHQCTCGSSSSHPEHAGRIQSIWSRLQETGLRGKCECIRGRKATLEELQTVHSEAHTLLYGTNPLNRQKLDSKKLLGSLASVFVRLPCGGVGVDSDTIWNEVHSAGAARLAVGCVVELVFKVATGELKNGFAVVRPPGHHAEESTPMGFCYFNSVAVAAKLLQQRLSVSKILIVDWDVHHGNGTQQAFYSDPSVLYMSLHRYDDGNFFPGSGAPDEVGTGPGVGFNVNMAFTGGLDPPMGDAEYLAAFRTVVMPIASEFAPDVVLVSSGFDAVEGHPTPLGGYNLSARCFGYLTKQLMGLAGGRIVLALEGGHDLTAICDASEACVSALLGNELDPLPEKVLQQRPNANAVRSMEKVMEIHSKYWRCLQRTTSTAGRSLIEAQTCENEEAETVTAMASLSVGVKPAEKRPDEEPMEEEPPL

MCF7 = assay: NCI-60 antiproliferative screening; format: cell-based; conditions: Homo sapiens, MCF7, read-out: percent inhibition

Sequence of HDAC6 (Q9UBN7 whole entry): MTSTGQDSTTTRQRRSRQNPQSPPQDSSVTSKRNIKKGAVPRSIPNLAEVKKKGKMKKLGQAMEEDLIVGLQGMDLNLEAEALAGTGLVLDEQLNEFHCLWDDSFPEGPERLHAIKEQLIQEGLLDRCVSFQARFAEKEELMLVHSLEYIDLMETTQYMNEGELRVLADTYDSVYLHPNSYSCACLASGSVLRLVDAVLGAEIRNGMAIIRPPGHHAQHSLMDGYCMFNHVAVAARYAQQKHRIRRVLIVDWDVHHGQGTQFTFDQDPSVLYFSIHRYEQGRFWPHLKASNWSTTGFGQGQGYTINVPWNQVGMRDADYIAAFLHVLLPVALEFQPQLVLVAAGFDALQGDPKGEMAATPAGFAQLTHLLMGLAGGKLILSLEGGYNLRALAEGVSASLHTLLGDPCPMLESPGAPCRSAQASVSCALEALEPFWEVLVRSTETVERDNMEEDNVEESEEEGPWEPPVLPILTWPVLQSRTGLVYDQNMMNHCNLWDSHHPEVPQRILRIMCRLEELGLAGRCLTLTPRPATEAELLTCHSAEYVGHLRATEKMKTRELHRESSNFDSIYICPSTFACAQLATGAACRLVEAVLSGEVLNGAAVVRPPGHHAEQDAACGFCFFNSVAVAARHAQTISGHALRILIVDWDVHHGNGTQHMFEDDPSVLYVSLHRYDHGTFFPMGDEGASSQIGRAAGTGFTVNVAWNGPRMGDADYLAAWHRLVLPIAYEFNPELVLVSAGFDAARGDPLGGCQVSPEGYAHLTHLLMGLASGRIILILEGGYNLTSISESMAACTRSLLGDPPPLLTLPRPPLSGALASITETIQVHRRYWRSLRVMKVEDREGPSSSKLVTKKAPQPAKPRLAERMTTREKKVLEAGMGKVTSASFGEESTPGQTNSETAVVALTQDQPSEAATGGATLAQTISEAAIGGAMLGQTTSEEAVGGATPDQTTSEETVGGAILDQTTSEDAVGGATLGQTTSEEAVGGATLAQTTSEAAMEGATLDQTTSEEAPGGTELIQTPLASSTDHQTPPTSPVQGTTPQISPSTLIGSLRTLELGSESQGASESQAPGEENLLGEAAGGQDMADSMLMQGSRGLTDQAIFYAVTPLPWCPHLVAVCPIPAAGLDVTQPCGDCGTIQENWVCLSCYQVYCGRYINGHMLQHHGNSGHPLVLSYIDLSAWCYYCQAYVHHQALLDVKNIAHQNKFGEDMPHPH

## COc1ccc(CN2[C@@H](C(=O)NCCCCCCC(=O)NO)Cc3c([nH]c4ccccc34)[C@@H]2C2CC2)cc1 [Compound 13d, (1S,3R)-1-Cyclopropyl-N-(7-(hydroxyamino)-7-oxoheptyl)-2-(4-methoxybenzyl)-2,3,4,9-tetrahydro-1H-pyrido[3,4-b]indole-3-carboxamide]
MOLT-4
  inhibition at 10 µM: 87.8%
OVCAR-8
  inhibition at 10 µM: 97.3%
HDAC6
  IC50: 4.5 ± 0.21 nM
HCC-2998
  inhibition at 10 µM: 100%
HOP-92
  inhibition at 10 µM: 100%
BT-549
  inhibition at 10 µM: 74.5%
RPMI-8226
  inhibition at 10 µM: 84.3%
HDAC3
  IC50: 32.1 ± 1.44 nM
[1]
  IC50: > 50000 nM
MDA-MB-231/ATCC
  inhibition at 10 µM: 100%
LOX IMVI
  inhibition at 10 µM: 100%
HDAC1
  IC50: 8.73 ± 0.46 nM
HDAC1; read-out: Inhibition% (inhibition rate, IR) against HDAC1, at a concentration of 500 nM, duplicate
  inhibition at 0.5 µM: 99.2%
IGROV1
  inhibition at 10 µM: 100%
ACHN
  inhibition at 10 µM: 99.3%
[2]
  IC50: 480 ± 10 nM
K-562
  inhibition at 10 µM: 92.5%
UO-31
  inhibition at 10 µM: 92.3%
HS 578T
  inhibition at 10 µM: 100%
CCRF-CEM
  inhibition at 10 µM: 80.3%
SK-MEL-28
  inhibition at 10 µM: 90.2%
[3]
  inhibition at 10 µM: > 80%
A549/ATCC
  inhibition at 10 µM: 82.7%
HDAC5
  IC50: > 50000 nM
  activity for HDAC5 (in words): no activity
NCI-H460
  inhibition at 10 µM: 93.6%
SF-539
  inhibition at 10 µM: 97.1%
NCI/ADR-RES
  inhibition at 10 µM: 38%
SNB-75
  inhibition at 10 µM: 89.8%
786-0
  inhibition at 10 µM: 82.7%
HDAC4
  IC50: > 50000 nM
  activity for HDAC4 (in words): no activity
MCF7
  inhibition at 10 µM: 93.6%
